NALP3 yeast inh: inhibitors of NALP3 inflammasome in yeast. Yeast reconstituted NLRP3/ASC/caspase-1, beta-gal luminescence, 24 h. inhibition, % at 10 µM. 330,000 compounds, 0.39% hits. AID 2825;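 active = inhibition of 50% or more; inactive = inhibition below 50%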
MC4R antagonist: blocks human MC4R cAMP signaling; MC4R-expressing cells, MTII-stimulated cAMP, LANCE TR-FRET; inhibition, % at 6.5 µM; 360,000 compounds, 0.48% hits; AID 540295;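 active = inhibition above its plate's cutoff, the mean of tested wells on that plate plus 3 SD, cut at about 29% in these data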
Target sequence (P32245 whole entry, looked up): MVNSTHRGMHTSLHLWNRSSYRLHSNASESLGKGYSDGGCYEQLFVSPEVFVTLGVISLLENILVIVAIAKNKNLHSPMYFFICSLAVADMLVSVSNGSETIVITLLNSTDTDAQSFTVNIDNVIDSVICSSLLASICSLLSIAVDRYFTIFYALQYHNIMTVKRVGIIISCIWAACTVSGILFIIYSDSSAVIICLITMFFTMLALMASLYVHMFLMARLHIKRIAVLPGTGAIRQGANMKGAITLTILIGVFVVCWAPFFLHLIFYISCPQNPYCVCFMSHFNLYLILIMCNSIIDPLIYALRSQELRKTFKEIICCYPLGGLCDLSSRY
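System – human MC4R-expressing U2OS cells · Also added – Melanotan II · Dosing – one concentration, 6.5 µM nominal · Timing – 30-min compound, 1-h challenge, 1-h detection, room temperature · Measured by – Eu-cAMP/anti-cAMP TR-FRET, emission 671 nm · Replicates – singlicate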
MC4R barr agon: activates human MC4R beta-arrestin recruitment | activation, % at 8.9 µM | 360,000 compounds, 0.98% hits | U2OS MC4R beta-arrestin complementation, luminescence; percent of melanotan II response, DMSO zero | P32245;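 active = activation above a per-plate cutoff, the mean activation of sample wells on that plate plus 3 SD, cut at about 8% in these data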
NALP1 inh: NALP1 inhibition; AID 2071; inhibition, % at 10 µM; 280,000 compounds, 0.61% hits; S. cerevisiae NALP1/ASC/caspase-1 growth, X-gal OD620, 72 h; in the data active = inhibition mostly above about 24%, no sharp cut-off; inactive = mostly below about 32%
A1 inh: inhibitors of the anti-apoptotic protein A1, read as caspase activation. MEF A1-2A-BIM cells, Caspase-Glo 3/7 luminescence, 3 h; percent of clofoctol response, vehicle zero. caspase activation, % (test concentration not listed). 330,000 compounds, 0.066% hits;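 active = over half of replicate activation scores above 10%, or exactly half above 10 with the replicate mean above 10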
Tb MetRS inh: Trypanosoma brucei MetRS inhibition. inhibition, % at 11.9 µM. purified T. brucei MetRS, ATP depletion, Kinase-Glo luminescence. 360,000 compounds, 0.4% hits;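 active = inhibition above a per-plate cutoff of the control wells' mean inhibition plus 3 SD, cut at about 5.5% in these data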
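Material: T. brucei methionyl-tRNA synthetase, purified; reagent: substrates ATP, L-methionine and bulk Escherichia coli tRNA; dosing: 11.9 µM single point; timing: 15 min plus 2 h at 25 °C; detection: luminescence of leftover ATP; evaluation: % inhibition; control set: DMSO-only wells as low control; replicates: singlicate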
Tb MetRS conf: Trypanosoma brucei MetRS inhibition confirmed; shares compounds with Tb MetRS inh; inhibition, % at 11.9 µM; T. brucei MetRS enzyme, luminescence (ATP depletion); 1,400 compounds, 93% hits; AID 624412; in the data active = inhibition above about 7%
Jurkat cytotox: counter-screen for T. brucei MetRS inhibitors: Jurkat cell cytotoxicity; shares compounds with Tb MetRS inh; inhibition, % at 8.3 µM; 1,400 compounds, 12% hits; Jurkat cells viability, ATP luminescence; in the data active = inhibition above about 15%
Tb MetRS inh FP: inhibits T. brucei methionyl tRNA synthetase in orthogonal FP test | 1,400 compounds, 44% hits | shares compounds with Tb MetRS inh | inhibition, % at 11.9 µM | purified T. brucei MetRS, fluorescence polarization; in the data active = inhibition above about 17%
Of the large screens only hits and unclear results are named; the others gave an inactive call (follow-up assays come after a bar, where shown). The list is not random: actives were taken first. Their share in the collection is about 2.5%.

O=C1C=CC(=O)N1c1ccc(O)cc1	none
Cc1cccc(C(=O)NNC(=O)c2c(O)c3ccccc3n(C)c2=O)c1	A1 inh inconclusive (no result: NALP3 yeast inh)
COCCN(C(=O)c1cc(Cl)nc2ccccc12)c1c(N)n(Cc2ccccc2)c(=O)[nH]c1=O	none (no result: NALP1 inh)
Cc1cc2c(cn1)C(CCC#N)(CCC#N)c1ccccc1-2	none
O=C(NN1C(=O)/C(=C/c2ccc(O)cc2)SC1=S)c1ccccc1O	Tb MetRS inh 44 | Tb MetRS conf 58 | Jurkat cytotox inactive | Tb MetRS inh FP 33
c1ccc(CN2CCC(CNc3ncnc4ccccc34)C2)cc1 (stereo not drawn)	Tb MetRS inh 6.2 (no result: NALP3 yeast inh, NALP1 inh, A1 inh) | Tb MetRS conf 28 | Jurkat cytotox 27 | Tb MetRS inh FP inactive
Cc1ccc(OCC(=O)N2CCOCC2)cc1C	none
O=C(NCCCCc1ccccc1)Nc1ccc(F)cc1	Tb MetRS inh 15 | Tb MetRS conf 32 | Jurkat cytotox inactive | Tb MetRS inh FP 21
O=C(Cn1c2[n+](c3ccc(C(F)(F)F)cc31)CCCCC2)Nc1ccccc1	Tb MetRS inh 28 | Tb MetRS conf 35 | Jurkat cytotox inactive | Tb MetRS inh FP inactive
O=C(COC(=O)[C@H](Cc1ccccc1)NC(=O)c1ccco1)Nc1ccccc1	none (no result: NALP1 inh)
CCOc1cc(N2CCOCC2)c(OCC)cc1NC(=O)COC(=O)c1ccc(Cl)nc1	none (no result: NALP1 inh)
CCCCCCCCC1=NCCc2c1[nH]c1ccccc21	Tb MetRS inh 49 | Tb MetRS conf 70 | Jurkat cytotox 33 | Tb MetRS inh FP 47
O=C(COc1ccccc1)Nc1cccc(-c2nc3ccccc3[nH]2)c1	Tb MetRS inh 21 | Tb MetRS conf 43 | Jurkat cytotox inactive | Tb MetRS inh FP 26
O=C(NCc1ccccc1)C1C(c2ccc3c(c2)OCO3)=Nc2ccccc2N1C(=O)c1cccc2ccccc12 (stereo not drawn)	none (no result: NALP3 yeast inh, MC4R antagonist, MC4R barr agon, NALP1 inh, A1 inh)
O=C(O)c1ccccc1C(=O)c1cccc2c(F)cccc12	none (no result: NALP3 yeast inh, NALP1 inh, A1 inh)
O=C(O)CCCCCn1c(SCC(=O)c2ccc(O)c(O)c2)nc2ccsc2c1=O	Tb MetRS inh 6.2 | Tb MetRS conf 14 | Jurkat cytotox inactive | Tb MetRS inh FP 36
O=C(CSc1ccc2ccccc2c1)Nc1nc2ccccc2[nH]1	Tb MetRS inh 21 | Tb MetRS conf 29 | Jurkat cytotox inactive | Tb MetRS inh FP inactive
COc1ccc(CN(C)C(=O)C(Cc2ccccc2)NC(=O)c2ccccc2)c(OC)c1 (stereo not drawn)	none (no result: NALP1 inh)
CCN(CCNC(=O)C1CCN(S(=O)(=O)c2c(C)noc2C)CC1)c1ccccc1	none
O=C1CC(N2CCC(c3nc4ccccc4o3)CC2)C(=O)N1c1cc(Cl)cc(Cl)c1 (stereo not drawn)	Tb MetRS inh 6.0 | Tb MetRS conf inactive | Jurkat cytotox inactive | Tb MetRS inh FP inactive
COc1cccc(C(=O)Nc2ccc(NC(=O)c3ccco3)c(Cl)c2)c1	none
Cc1ccc(C2NC(=NCc3ccccc3)Nc3nc(C)cc(=O)n32)cc1 (stereo not drawn)	Tb MetRS inh 7.6 | Tb MetRS conf 17 | Jurkat cytotox inactive | Tb MetRS inh FP inactive
O=C(COc1cccnc1[N+](=O)[O-])Nc1ccc(F)cc1	none (no result: NALP1 inh)
CCCOc1cccc(OCC(=O)Nc2nc3ccccc3[nH]2)c1	Tb MetRS inh 29 | Tb MetRS conf 48 | Jurkat cytotox inactive | Tb MetRS inh FP 20
CC(C)(C)NC(=O)NC(=O)Cn1cc(C(F)(F)F)ccc1=O	none
O=C(NN1C(=O)/C(=C/c2ccc(O)cc2)SC1=S)c1cccc(O)c1	Tb MetRS inh 6.7 | Tb MetRS conf 14 | Jurkat cytotox inactive | Tb MetRS inh FP 24
CO[C@@H]1CN(C)C(=O)c2cc(NC(=O)Nc3cc(F)ccc3F)ccc2OC[C@H](C)N(C(=O)c2cnccn2)C[C@@H]1C	Tb MetRS inh 6.2 (no result: NALP3 yeast inh, MC4R antagonist, MC4R barr agon, NALP1 inh, A1 inh) | Tb MetRS conf 14 | Jurkat cytotox inactive | Tb MetRS inh FP inactive
NC(=S)NNc1cc(Cl)cc(Cl)c1	Tb MetRS inh 8.1 | Tb MetRS conf 18 | Jurkat cytotox inactive | Tb MetRS inh FP inactive
COc1ccc2c(CC(=O)N3CCN(S(=O)(=O)c4ccc(F)cc4)CC3)coc2c1	none (no result: NALP1 inh)
Cc1cc(N2C(=O)C(O)=C(C(=O)c3ccco3)C2c2ccc(Cl)cc2)no1 (stereo not drawn)	Tb MetRS inh 6.1 | Tb MetRS conf inactive | Jurkat cytotox inactive | Tb MetRS inh FP inactive
CCCn1c(SCC(=O)N2CCN(CC)CC2)nc2c1c(=O)n(C)c(=O)n2C	none
Cc1ccc(CN2CCC[C@]3(N[C@H](c4ccc(C)cc4)[C@@H]4C(=O)N(Cc5ccccc5)C(=O)[C@@H]43)C2=O)cc1	none (no result: NALP3 yeast inh, NALP1 inh, A1 inh)
O=C(NCc1cc(Cl)cc(Cl)c1)c1ccc2nc([C@H]3C[C@H](O)[C@@H](CO)O3)[nH]c2c1	Tb MetRS inh 22 (no result: NALP3 yeast inh, NALP1 inh, A1 inh) | Tb MetRS conf 49 | Jurkat cytotox inactive | Tb MetRS inh FP 33
Clc1ccccc1-c1ccc2ncnc(NCc3cccnc3)c2c1	Tb MetRS inh 12 (no result: NALP1 inh) | Tb MetRS conf 44 | Jurkat cytotox inactive | Tb MetRS inh FP 33
COc1ccc(OCC(=O)Nc2cccc(-c3nc4ccccc4[nH]3)c2)cc1	Tb MetRS inh 7.1 | Tb MetRS conf 12 | Jurkat cytotox inactive | Tb MetRS inh FP 31
COc1ccc(CNC(=O)CCNC(=O)C2CCN(S(=O)(=O)c3ccc(OC)cc3)CC2)cc1	none (no result: NALP3 yeast inh, NALP1 inh, A1 inh)
COc1cccc(-n2c(SCC(=O)N3CCOCC3)nnc2-c2c[nH]c3ccccc23)c1	Tb MetRS inh 18 | Tb MetRS conf 30 | Jurkat cytotox inactive | Tb MetRS inh FP inactive
CCOC(=O)CSc1nc2sc3c(c2c(=O)[nH]1)CC(C)(CC)OC3 (stereo not drawn)	none
CC1CN(C(=O)COC(=O)c2ccccc2O)CC(C)O1 (stereo not drawn)	none
Cc1nc(C(F)(F)F)ccc1C(=O)N1CCC(C)(C(=O)O)C1 (stereo not drawn)	none (no result: NALP3 yeast inh, NALP1 inh, A1 inh)
COc1ccc(-c2cc(C(=O)N/N=C/c3cccnc3)c3cc(C)cc(C)c3n2)cc1	none
Clc1ccccc1-c1ccc2ncnc(NCc3ccc4c(c3)OCO4)c2c1	Tb MetRS inh 26 (no result: NALP1 inh) | Tb MetRS conf 32 | Jurkat cytotox inactive | Tb MetRS inh FP 22
COc1ccc(C(CNC(=O)Nc2ccc(Cl)cc2)N2CCN(C)CC2)cc1 (stereo not drawn)	Tb MetRS inh 15 | Tb MetRS conf 39 | Jurkat cytotox inactive | Tb MetRS inh FP 17
O=C(Nc1ccccc1)c1cc(C2CCCCN2S(=O)(=O)c2ccc(F)cc2F)on1 (stereo not drawn)	none (no result: NALP3 yeast inh, NALP1 inh, A1 inh)
COCCOC(=O)c1c(C)n(C)c2ccc(OC(=O)c3ccccc3F)cc12	none

Screens: PubChem, several laboratories
